# Source: PubChem BioAssay
# pCIP destab = p/CIP protein destabilization | Q05BA5 | F442A p/CIP-EGFP cells, EGFP fluorescence, 16 h | decrease of EGFP signal, % at 10 µM | 290,000 tested, 0.01% active;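 active means EGFP signal decrease of at least 30% at 10 µM or well 3 SD below plate mean, unless failing retest; inactive means the rest, including hits failing retest or dose response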
# UBC13 polyUb = blocks human UBC13 polyubiquitin chain formation; inhibition, % at 20 µM; 330,000 tested, 0.47% active; AID 485273; TR-FRET; P61088; in the data active means inhibition above about 45%, passing the limit was not always enough
# Target sequence (P61088 whole entry, looked up): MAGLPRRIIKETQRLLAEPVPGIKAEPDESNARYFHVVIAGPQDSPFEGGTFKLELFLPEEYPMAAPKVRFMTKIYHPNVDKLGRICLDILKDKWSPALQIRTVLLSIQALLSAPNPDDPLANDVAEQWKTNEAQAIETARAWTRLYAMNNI
# PP1 inh = blocks human PP1-alpha phosphatase, a PP5 counter-screen. purified PP1alpha, OMFP fluorescence. P62136. inhibition, % at 6.7 µM. AID 2235. 320,000 tested, 0.9% active;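 active means inhibition above the mean inhibition of all tested compounds plus 3 SD, computed separately for each screening campaign, cut at about 15% in these data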
# Target sequence (P62136 whole entry, looked up): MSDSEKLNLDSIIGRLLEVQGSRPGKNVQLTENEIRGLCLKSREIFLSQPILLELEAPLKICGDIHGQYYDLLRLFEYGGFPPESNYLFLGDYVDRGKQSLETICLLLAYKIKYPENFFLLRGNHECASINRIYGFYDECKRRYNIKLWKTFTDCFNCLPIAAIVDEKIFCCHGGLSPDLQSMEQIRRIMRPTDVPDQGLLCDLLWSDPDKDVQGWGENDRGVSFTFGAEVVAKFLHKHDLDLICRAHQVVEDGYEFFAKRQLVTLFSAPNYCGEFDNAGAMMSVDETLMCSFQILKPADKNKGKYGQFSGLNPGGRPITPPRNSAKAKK
# T cruzi inh = T. cruzi replication inhibition | 300,000 tested, 1.4% active | inhibition, % (no concentration beside the values) | T. cruzi beta-gal in NIH3T3, luminescence, 90 h | AID 1885;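 active means mean inhibition across valid replicates above about 55%, limit read from the data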;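 further: signal also drops with host cell toxicity which is not excluded here; 0% = plate median of DMSO wells and 100% = zero luminescence signal; higher percent means less beta-gal luminescence so fewer parasites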
#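 Assay system: NIH/3T3 host cells with β-galactosidase reporter T. cruzi; input: 5,000 host fibroblasts per well; compound: single 50 nL compound addition per well in DMSO; timing: ≥90 h infection period, 3 h prior cell attachment; measured by: GalScreen β-gal luminescence, detergent lysis, 60 min; evaluation: percent inhibition of parasite-derived β-gal signal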
# AI-2 QS mod = modulates the Vibrio harveyi AI-2 quorum sensing system; Vibrio harveyi JMH597 AI-2 luminescence/OD600 ratio, 9 h; stronger effect = lower value; strain lacks LuxN and CqsS sensors; 0 = neutral-control median; activity change, % at 7.5 µM; 300,000 tested, 0.4% active; AID 2094; in the data active means activity change below about -75%, passing the limit was not always enough;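 further: luminescence divided by OD600 gain over 9 h not by final OD600 alone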
# The depositor's hits bear a star; ? = inconclusive; . = no result shown. Shown are actives, neighbours in structure and some others; about 2.8% of the full set was active somewhere.
SMILES,pCIP destab,UBC13 polyUb,PP1 inh,T cruzi inh,AI-2 QS mod
CCC[N+]1(CC#CCC(c2ccccc2)c2ccccc2)CCCCC1,-13.6,0.7,-3.0,63.6*,-7.8
O=S(=O)(N1CCCCC1)N1CCN(CC(O)COc2ccc3cc(Br)ccc3c2)CC1 (stereo unspecified),-1.1,11.5,4.2,55.1*,9.3
Cc1ccc(-c2nnn(CC(=O)Nc3ccc(S(=O)(=O)N4CCC(C)CC4)cc3)n2)cc1,-0.2,-4.4,15.6*,31.9,29.4
COc1ccccc1/C=N/NC(=O)c1cccc(OC(F)(F)C(F)F)c1,-1.2,-7.7,-1.9,0.3,1.0
COc1ccc2ccccc2c1/C=N\NC(=O)c1cccnc1,.,-21.4,-1.8,-5.4,18.7
Cc1cc(=O)oc(C)c1C(=O)NC1CCCCCCC1,8.6,-14.4,5.9,13.9,-7.5
CC(NCC(O)COCCC12CC3CC(CC(C3)C1)C2)c1ccccc1 (stereo unspecified),1.2,41.8,11.8,59.8*,14.2
COC(=O)CCN(C(=O)c1cc([N+](=O)[O-])cc([N+](=O)[O-])c1)c1ccccn1,-7.2,1.1,-1.3,65.2*,24.7
CCc1cccc2c(C(=O)COC(=O)c3ccc(O)cc3)c[nH]c12,-4.7,-0.7,-0.3,55.7*,6.4
COc1ccc(CCNC(=O)C(=O)NCc2ccccn2)cc1,-8.2,4.6,-2.9,1.8,-79.0*
CN(c1nc2ccccc2[nH]c1=O)C1CCCCC1,-13.7,17.8,7.1,.,-7.1
CNc1cc(-n2nc(C)cc2-c2ccccc2)ncn1,4.5,7.0,-2.0,-15.4,10.1
Nc1ccc2nc(N3CCOCC3)sc2c1,-13.1,-2.1,-2.5,76.0*,13.8
Cc1cc(=O)n2[nH]c(=O)c(N=Nc3ccccc3)c2[nH]1,2.3,-85.7,1.8,-13.9,29.6
CCCCC(=O)NC(c1ccc(Cl)cc1Cl)c1ccc2cccnc2c1O (stereo unspecified),-11.2,-15.4,.,64.0*,-10.6
Cc1cccc(N/C=C(\[N+](=O)[O-])S(=O)(=O)c2ccccc2)c1C,-1.6,2.1,-3.5,81.9*,3.5
O=C(CC1C(=O)NCCN1Cc1ccccc1C(F)(F)F)NC1CCCCC1 (stereo unspecified),-5.1,-11.5,-5.2,0.0,18.4
O=C(Nc1cc(S(=O)(=O)N2CCOCC2)ccc1OCC(F)(F)F)C1=COCCO1,.,-3.9,-2.5,8.2,-2.2
CC(=O)N1N=C(c2ccccc2)OC1c1ccc([N+](=O)[O-])s1 (stereo unspecified),14.8,-9.7,-2.6,84.1*,57.7
CC(=O)N1CCN(c2ccc(NC(=O)c3ccc4ccccc4c3)cc2)CC1,11.3,-0.1,7.6,-15.8,21.6
O=Nc1c(-c2cccc([N+](=O)[O-])c2)nc2ncccn12,-0.8,-28.8,-4.8,19.8,?
CSc1ccc(CN(C)CCc2ccccn2)cc1,23.9,-1.0,6.1,59.3*,7.3
O=c1[nH]cc(S(=O)(=O)N2CCN(c3cccc(C(F)(F)F)c3)CC2)c(=O)[nH]1,.,4.6,15.8*,-2.2,15.0
COc1ccccc1NC(=O)COC(=O)c1ccc([N+](=O)[O-])s1,-5.4,0.0,2.5,19.3,-87.0*
CC(=O)C(C(C)=O)C(c1ccccc1)c1nc2ccccc2[nH]c1=O (stereo unspecified),-8.4,8.2,.,-4.5,13.0
SMILES,pCIP destab,UBC13 polyUb,PP1 inh,T cruzi inh,AI-2 QS mod
Cc1ccc(Cl)cc1N1CCN(Cc2cc(=O)n3ccsc3n2)CC1,11.4,0.8,-3.5,0.4,37.1
O=C(COc1ccccc1F)Nc1cc(S(=O)(=O)N2CCOCC2)ccc1N1CCOCC1,-4.2,1.3,1.2,10.9,6.8
COc1ccc(-c2noc(CCC(=O)NCCCN3CCN(c4ccc(F)cc4)CC3)n2)cc1,-3.2,35.3,-1.3,9.6,-0.3
CC(C)Oc1ccc(CNCCC2(C(C)C)CCOC(C)(C)C2)cc1 (stereo unspecified),-6.5,16.7,0.8,68.4*,12.9
O=S(=O)(NCC(c1cccnc1)N1CCN(Cc2ccccc2)CC1)c1cc(F)ccc1F (stereo unspecified),-7.1,-7.2,-1.0,58.9*,2.7
Cc1cc(C)c(S(=O)(=O)NCc2cn3ccccc3n2)c(C)c1,-10.1,2.9,4.7,0.2,59.1
O=[N+]([O-])c1ccc(S(=O)(=O)c2cccc(C(F)(F)F)c2)nc1,.,-0.9,-3.6,66.2*,66.7
CCn1c(N2CCN(S(=O)(=O)c3ccc(F)cc3)CC2)nc2ccccc21,-5.8,-0.5,8.2,31.8,8.3
C=CCS(=O)(=O)N1CCCC(Cc2ccccc2C)(C(=O)OCC)C1 (stereo unspecified),-4.7,-9.2,-5.8,1.4,25.6
